Test results taken from ChEMBL document CHEMBL4311996 (Bioorg Med Chem Lett, 2019).

What was measured:
Vero = assay: (§1) Cytotoxicity against African green monkey Vero cells assessed as reduction in cell viability; type: cell-based; settings: chlorocebus sabaeus, vero
[1] = system: Middle East respiratory syndrome-related coronavirus; assay: Antiviral activity against MERS-CoV KOR/KNIH/002_05_2015 infected in African green monkey Vero cells expressing viral spike protein by immunofluorescence assay; type: functional, organism-based; settings: KOR/KNIH/002_05_2015, Vero
NIH3T3 = assay: Cytotoxicity against mouse NIH/3T3 cells assessed as reduction in cell viability; type: cell-based
[2] = Clearance in rat at 2 mg/kg, iv; type: ADME, organism-based; settings: in vivo
Summary of the method: (§2)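 Rats given single doses, 2 mg/kg intravenously or 5 mg/kg orally, with three animals per route (n = 3). Each parameter is taken from three determinations.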

[3] = Metabolic stability in mouse microsomes assessed as parent compound remaining measured after 30 mins; type: ADME, Microsome; settings: read-out: Stability
[4] = Half life in rat at 2 mg/kg, iv; type: ADME, organism-based; settings: in vivo
[5] = Oral bioavailability in rat at 5 mg/kg; type: ADME, organism-based; settings: in vivo
Summary of the method: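 Rats dosed at 5 mg/kg p.o., with comparison i.v. dosing at 2 mg/kg; n = 3 per route, three determinations.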

[6] = Metabolic stability in rat microsomes assessed as parent compound remaining measured after 30 mins; type: ADME, Microsome; settings: read-out: Stability
[7] = AUC (0 to infinity) in rat at 2 mg/kg, iv; type: ADME, organism-based; set-up: dose 2 mg/kg, route intravenous, time infinity; settings: in vivo; summary of the method: as §2
[8] = Cmax in rat at 5 mg/kg, po; type: ADME, organism-based; set-up: dose 5 mg/kg, route oral; settings: in vivo; summary of the method: as §2
[9] = Metabolic stability in human microsomes assessed as parent compound remaining measured after 30 mins; type: ADME, Microsome; settings: read-out: Stability
CHO-K1 = assay: Cytotoxicity against CHOK1 cells assessed as reduction in cell viability; type: cell-based; settings: Cricetulus griseus
[10] = AUC (0 to 24 hrs) in rat at 2 mg/kg, iv; type: ADME, organism-based; set-up: time < 24 hr, dose 2 mg/kg, route intravenous; settings: in vivo; summary of the method: as §2
[11] = molecular target: Voltage-gated inwardly rectifying potassium channel KCNH2 (Homo sapiens, UniProt Q12809); assay: Binding affinity to human ERG
HFL1 = assay: Cytotoxicity against human HFL1 cells assessed as reduction in cell viability; type: cell-based
L929 = assay: Cytotoxicity against mouse L929 cells assessed as reduction in cell viability; type: cell-based
[12] = as §1; type: cell-based; settings: chlorocebus sabaeus, Vero cells

Sequence of Voltage-gated inwardly rectifying potassium channel KCNH2 (Q12809 whole entry): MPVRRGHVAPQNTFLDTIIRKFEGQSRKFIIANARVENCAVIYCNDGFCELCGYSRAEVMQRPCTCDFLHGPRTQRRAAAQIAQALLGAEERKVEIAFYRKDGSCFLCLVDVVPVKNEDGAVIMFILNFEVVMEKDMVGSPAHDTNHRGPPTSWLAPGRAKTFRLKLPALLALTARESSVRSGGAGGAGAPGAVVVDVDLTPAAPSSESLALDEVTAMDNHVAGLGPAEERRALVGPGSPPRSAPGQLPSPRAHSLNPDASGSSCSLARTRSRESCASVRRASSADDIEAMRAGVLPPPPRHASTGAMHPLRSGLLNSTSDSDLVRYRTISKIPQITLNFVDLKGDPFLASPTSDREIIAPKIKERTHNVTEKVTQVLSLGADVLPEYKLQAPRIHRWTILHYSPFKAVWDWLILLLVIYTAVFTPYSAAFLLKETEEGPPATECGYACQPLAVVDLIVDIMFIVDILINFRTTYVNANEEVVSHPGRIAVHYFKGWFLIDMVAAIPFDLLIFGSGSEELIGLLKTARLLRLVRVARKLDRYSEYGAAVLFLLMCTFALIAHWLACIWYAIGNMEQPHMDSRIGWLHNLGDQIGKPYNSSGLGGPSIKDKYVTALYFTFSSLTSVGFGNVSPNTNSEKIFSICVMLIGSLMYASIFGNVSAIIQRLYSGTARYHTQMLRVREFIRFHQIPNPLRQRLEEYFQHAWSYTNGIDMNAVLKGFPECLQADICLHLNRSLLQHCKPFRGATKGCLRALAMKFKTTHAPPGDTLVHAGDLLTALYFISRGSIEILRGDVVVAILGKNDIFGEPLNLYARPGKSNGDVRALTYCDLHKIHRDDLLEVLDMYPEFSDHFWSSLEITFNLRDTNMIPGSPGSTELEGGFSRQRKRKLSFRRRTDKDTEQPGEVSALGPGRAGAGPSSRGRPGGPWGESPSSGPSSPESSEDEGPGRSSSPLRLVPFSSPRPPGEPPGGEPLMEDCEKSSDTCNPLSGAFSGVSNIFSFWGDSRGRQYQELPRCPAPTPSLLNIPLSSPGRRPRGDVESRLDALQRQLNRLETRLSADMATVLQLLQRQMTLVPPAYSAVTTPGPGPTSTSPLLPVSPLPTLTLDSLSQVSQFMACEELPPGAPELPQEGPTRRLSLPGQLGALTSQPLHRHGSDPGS

Structure (SMILES) | CC50 (Vero) [µM] | IC50 [1] [µM] | also measured
CC(=O)c1c(Nc2ccc(Cl)cc2)[nH]c2c(F)cc(F)cc2c1=O | > 25 | 1.44 | –
CC(=O)c1c(Nc2ccc(F)cc2F)[nH]c2c(F)cc(Cl)cc2c1=O | > 25 | 0.98 | –
CC(C)C(=O)c1c(Nc2ccc(F)c(F)c2F)[nH]c2c(Cl)cc(Cl)c(Cl)c2c1=O | 6.4 | 0.1 | –
CC(=O)c1c(NC(C)C)[nH]c2c(C(F)(F)F)cc(Cl)cc2c1=O | > 25 | 0.77 | –
CC(=O)c1c(Nc2ccc(F)cc2F)[nH]c2c([N+](=O)[O-])cc(Cl)cc2c1=O | > 25 | 1.16 | –
CC(=O)c1c(NCc2ccc(F)cc2F)[nH]c2c(F)cc(F)cc2c1=O | > 25 | 5.9 | –
CC(=O)c1c(Nc2ccc(F)c(F)c2F)[nH]c2c(F)cc(F)cc2c1=O | > 25 | 0.53 | –
COc1ccc(CNc2[nH]c3c(F)cc(F)cc3c(=O)c2C(C)=O)cc1 | > 25 | > 25 | –
CC(=O)c1c(Nc2ccc(Br)cc2)[nH]c2c(F)cc(F)cc2c1=O | > 25 | 1.13 | –
CC(=O)c1c(Nc2ccc(F)cc2F)[nH]c2c(F)cc(F)cc2c1=O | > 25 | 1.06 | –
COc1ccc(Nc2[nH]c3c(F)cc(F)cc3c(=O)c2C(C)=O)cc1 | > 25 | > 25 | –
CC(C)C(=O)c1c(Nc2ccc(F)c(F)c2F)[nH]c2c(F)cc(F)cc2c1=O | > 25 | 0.086 | IC50 (NIH3T3): 65.6 µM; clearance [2]: 1.17 mL/min/kg; remaining at 0.5 h [3]: 35%; half-life [4]: 4.6 h; F [5]: 56%; remaining at 0.5 h [6]: 44%; AUC(0-inf) [7]: 28900 ng·h/mL; Cmax [8]: 2320 ng/mL; remaining at 0.5 h [9]: 52%; IC50 (CHO-K1): 6.9 µM; AUC [10]: 28300 ng·h/mL; IC50 [11]: 6.9 µM; IC50 (HFL1): 15.6 µM; IC50 (L929): 15.8 µM
CC(C)C(=O)c1c(Nc2ccc(F)cc2F)[nH]c2c(Cl)cc(Cl)c(Cl)c2c1=O | – | 0.129 | CC50 [12]: > 25 µM
CC(C)C(=O)c1c(Nc2ccc(F)cc2F)[nH]c2c(C(F)(F)F)cc(Cl)cc2c1=O | 7.3 | 0.13 | –
CC(=O)c1c(N2CCCCC2)[nH]c2c(F)cc(F)cc2c1=O | > 25 | > 25 | –
CCCCNc1[nH]c2c(F)cc(F)cc2c(=O)c1C(C)=O | > 25 | > 25 | –
CC(=O)c1c(NCc2ccc(F)cc2)[nH]c2c(F)cc(F)cc2c1=O | > 25 | 17.6 | –
CC(C)C(=O)c1c(Nc2ccc(F)c(F)c2F)[nH]c2c(Cl)ccc(Cl)c2c1=O | 10.9 | 0.166 | –
CC(C)C(=O)c1c(Nc2ccc(F)cc2F)[nH]c2c(F)cc(F)cc2c1=O | > 25 | 0.79 | –
CC(=O)c1c(Nc2ccc(F)cc2F)[nH]c2c(Cl)cc(Cl)c(Cl)c2c1=O | > 25 | 0.29 | –
CC(=O)c1c(Nc2ccc(F)cc2F)[nH]c2c(C(F)(F)F)cc(Cl)cc2c1=O | 7.3 | 0.15 | –
CC(=O)c1c(OCc2ccc(Cl)c(Cl)c2)[nH]c2c(F)cc(F)cc2c1=O | > 25 | 7.8 | –
CC(=O)c1c(NC(C)C)[nH]c2c(C)cc(C)cc2c1=O | – | > 25 | –
CC(=O)c1c(NC(C)C)[nH]c2c(C(C)C)cccc2c1=O | – | > 25 | –
COc1cccc(Nc2[nH]c3c(F)cc(F)cc3c(=O)c2C(C)=O)c1 | > 25 | > 25 | –
CC(C)Nc1[nH]c2c(C(F)(F)F)cc(Cl)cc2c(=O)c1C(=O)c1ccccc1 | – | > 25 | –
CC(=O)c1c(N2CCOCC2)[nH]c2c(F)cc(F)cc2c1=O | > 25 | > 25 | –
